Measured values pooled from the literature.
Each line is one published result; the experiments were not run side by side.
Genome polyprotein protease: Genome polyprotein, protease (ZIKV, UniProt A0A024B7W1)
USP14: Ubiquitin carboxyl-terminal hydrolase 14 (USP14, Homo sapiens, UniProt P54578)
NR1H2: Oxysterols receptor LXR-beta (NR1H2, Homo sapiens, UniProt P55055)
CDK8 with cyclin C: Cyclin-dependent kinase 8, with cyclin C (CDK8, Homo sapiens, UniProt P49336)
Adra1a: Alpha-1A adrenergic receptor (Adra1a, Rattus norvegicus, UniProt P43140)
HTR7: 5-hydroxytryptamine receptor 7 (HTR7, Homo sapiens, UniProt P34969)
CTSB: Cathepsin B (CTSB, Homo sapiens, UniProt P07858)

For OC(CCN1CC=C(c2ccc(F)cc2)CC1)c1ccc(F)c2ccccc12 (stereo not drawn), the inhibition was 18% (Plasmepsin II (Plasmodium falciparum, UniProt P46925); enzyme activity, inhibitor; 5 µM).
With O=c1c(O)c(-c2cc(O)c(O)c(O)c2)oc2cc(O)cc(O)c12 the inhibition was 88% (Genome polyprotein protease; enzyme activity, inhibitor, FRET; 100 µM, pH 7).
With Cn1c(=O)c2ncnnc2n(C)c1=O the inhibition was 96% (USP14; enzyme activity, inhibitor; 17 µM).
O=C(Nc1cccnn1)N1CCN([C@@H]2CCOc3cc(C(F)(F)F)ccc32)CC1 has an inhibition of -6% (NR1H2; cell-free assay; 20 µM).
N#Cc1ccc(NCCNCC(=O)N2N=CCC2C#N)nc1 (stereo not drawn) gave an inhibition of 49% (Dipeptidyl peptidase 9 (DPP9, Homo sapiens, UniProt Q86TI2); enzyme activity, inhibitor; 1 µM).
C#Cc1n[nH]c2c(-c3cn([C@@H](C)c4ccccc4)c(=O)[nH]c3=O)cc(F)cc12 has an inhibition of -0.8% (Dual specificity protein kinase CLK3 (CLK3, Homo sapiens, UniProt P49761); enzyme activity, inhibitor; 0.1 µM).
COc1cc(Nc2ncc(F)c(Nc3ccc4c(n3)NC(=O)C(C)(C)O4)n2)cc(OC)c1OC gave an inhibition of 7% (SNF-related serine/threonine-protein kinase (SNRK, Homo sapiens, UniProt Q9NRH2); binding; 10 µM).
For O=c1cc(-c2ccccc2)oc2cc(O)cc(O)c12, the inhibition was 19% (Genome polyprotein protease; enzyme activity, inhibitor, FRET; 100 µM, pH 7).
Cn1cc(-c2cccc(N3CCc4c(sc5c4CC(C)(C)C5)C3=O)c2CO)cc(Nc2ccncn2)c1=O has an inhibition of -1% (CDK8 with cyclin C; enzyme activity, inhibitor; 1 µM).
COc1ccc(-c2oc3c(CC=C(C)C)c(O)cc(O)c3c(=O)c2O)cc1 has an inhibition of 19% (Genome polyprotein protease; enzyme activity, inhibitor, FRET; 100 µM, pH 7).
CCCCCCCCCCCC(=O)OC[C@@H](COP(=O)(O)OCCNC(=O)c1ccc(Cn2c(=O)[nH]c3c(N)nc(OCCOC)nc32)cc1)OC(=O)CCCCCCCCCCC has an inhibition of -11% (Adra1a; ligand displacement, radioligand; 10 µM).
For O=C1N=C(N2CCCCN2)S/C1=C\c1ccc(F)cc1O, the inhibition was under 10% (HTR7; ligand displacement, radioligand; 10 µM).
C[C@H](C(=O)N[C@H]1COc2ccccc2[C@@H]1S(C)(=O)=O)c1ccc(F)cc1 has an inhibition of 11% (Voltage-dependent N-type calcium channel subunit alpha-1B (Cacna1b, Rattus norvegicus, UniProt Q02294); cell-free assay; 10 µM).
C#Cc1n[nH]c2c(-c3cn([C@@H](C)c4ccccn4)c(=O)[nH]c3=O)cc(F)cc12 has an inhibition of -1.7% (CDK8 with cyclin C; enzyme activity, inhibitor; 0.1 µM).
Cn1c(=O)c2c(ncn2C)n(C)c1=O has an inhibition of 6% (Genome polyprotein protease; enzyme activity, inhibitor, FRET; 100 µM, pH 7).
The inhibition of O=c1c(O)c(-c2ccc(O)c(O)c2)oc2cc(O)cc(O)c12 is reported as 100% (Genome polyprotein protease; enzyme activity, inhibitor; 200 µM, pH 8.5).
CCOC(=O)c1ccc(OC(=O)CCCCCNC(=N)N)cc1 gave an inhibition of 1% (USP14; enzyme activity, inhibitor; 10 µM).
O=c1c(O)c(-c2ccc(O)c(O)c2)oc2cc(O)cc(O)c12 has an inhibition of 37% (Genome polyprotein protease; enzyme activity, inhibitor, FRET; 100 µM, pH 7).
CN(C)C(=O)COC(=O)Cc1ccc(OC(=O)c2ccc(NC(=N)N)cc2)cc1 has an inhibition of 0% (CTSB; enzyme activity, inhibitor; 10 µM).
With CCN(CC)CCCC[C@H](NC(=O)[C@H](CC(C)C)NC(=O)[C@H](C)NC(=O)[C@H](Cc1ccccc1)NC(=O)c1ccc(C(C)(C)C)cc1)C(=O)N[C@@H](CO)C(=O)OC the inhibition was 8% (HTR7; ligand displacement, radioligand; 10 µM).
For CC(C)C[C@H](NC(=O)[C@H]1O[C@@H]1C(=O)O)C(=O)NCCCCN=C(N)N, the inhibition was 32% (CTSB; enzyme activity, inhibitor; 500 pM).
CC(C)N1CCC[C@H]1CNC(=O)c1cn(C2CCCC2)c(=O)c2c1c1ccccc1n2C gave an inhibition of 16% (Adra1a; ligand displacement, radioligand; 10 µM).
With Cc1ncc(C)n2nc(/C=C/c3nc(N4CCCC4)cc(N4CCOCC4)n3)nc12 the inhibition was -19% (NR1H2; cell-free assay; 10 µM).
For N=C(N)c1ccc2cc(OC(=O)c3ccc(N=C(N)N)cc3)ccc2c1, the inhibition was 48% (CTSB; enzyme activity, inhibitor; 10 µM).
